The values below come from ChEMBL document CHEMBL3769319, “Antischistosomal activity of N,N'-arylurea analogs against Schistosoma japonicum” (Bioorg Med Chem Lett, 2016).

What is called IC50 is the concentration at which inhibition is half-maximal.

In assay [1] the test system is Schistosoma japonicum. Kind of assay: Antischistosomal activity against juvenile stage of Schistosoma japonicum at 32 uM after 72 hrs by microscopy.
Assay [2] has as its system Schistosoma japonicum. The experiment in a line: Antischistosomal activity against adult stage of Schistosoma japonicum infected in ICR mouse assessed as reduction of parasite burden at 400 mg/kg, po administered as single dose measured after 14 days. It is filed as functional. Also on record: scale not given: the % may be the effect or the level left. An outline of the steps:
(§1)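 Mice with adult S. japonicum infection got one oral dose (200 or 400 mg/kg) as an ultrasound-aided corn oil suspension; one group got an HP-β-CD complex solution instead. Untreated infected mice served as controls, 5–6 per group. Worm counts (mean, SD) gave percent worm burden reduction against control.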

In assay [3] the test system is Schistosoma japonicum. Kind of assay: Antischistosomal activity against juvenile stage of Schistosoma japonicum after 72 hrs by microscopy. The format is functional, organism-based. An outline of the steps:
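Juvenile S. japonicum were screened at 32 µM for 72 h. Compounds that killed worms were then tested three times in 2-fold serial dilutions from 32 to 2 µM, each incubated 72 h, and IC50 was calculated.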

Assay [4] relates to Schistosoma japonicum. The experiment in a line: Antischistosomal activity against adult stage of Schistosoma japonicum after 72 hrs by microscopy. The format is functional, organism-based.
For assay [5], the system named is Schistosoma japonicum. Kind of assay: Antischistosomal activity against juvenile stage of Schistosoma japonicum infected in ICR mouse assessed as reduction of parasite burden at 200 mg/kg, po administered as single dose measured after 14 days. It is filed as functional. Also on record: scale not given: the % may be the effect or the level left.
The test system of assay [6] is Schistosoma japonicum. The experiment in a line: Antischistosomal activity against adult stage of Schistosoma japonicum infected in ICR mouse assessed as reduction of parasite burden at 200 mg/kg, po administered as single dose measured after 14 days. It is filed as functional. Also on record: scale not given: the % may be the effect or the level left. Summed up:
as §1

The test system of assay [7] is Schistosoma japonicum. The experiment in a line: Antischistosomal activity against juvenile stage of Schistosoma japonicum infected in ICR mouse assessed as reduction of parasite burden at 400 mg/kg, po administered as single dose measured after 14 days. The format is functional. Also on record: scale not given: the % may be the effect or the level left.
Another assay deals with Schistosoma mansoni. The experiment in a line: Antischistosomal activity against Schistosoma mansoni infected in mouse assessed as reduction of parasite burden at 400 mg/kg, po administered as single dose. Also on record: scale not given: the % may be the effect or the level left. The format is functional.

Active and inactive are the calls of the source. No cut-off for these calls is given here.

In the case of `O=C(Nc1cnc(Cl)c(Cl)c1)Nc1cnc(Cl)c(Cl)c1`, the outcome in the assay on Schistosoma japonicum [1] was inactive.

For the compound `O=C(Nc1ccc(Cl)c(Cl)c1)C(=O)Nc1ccc(Cl)c(Cl)c1`, the result with Schistosoma japonicum [1] was inactive.

Take `COc1cccc(NC(=O)Nc2ccc(Cl)c(Cl)c2)c1`: the outcome in the assay with Schistosoma japonicum [1] was inactive.

`O=C(C1CCCCC1)N1CC(=O)N2CCc3ccccc3C2C1` (stereo not drawn) [PRAZIQUANTEL]: the Activity in the assay with Schistosoma japonicum [2] is given as 90.7%.

In the case of `O=C(Nc1ccc(Cl)c(Cl)c1)NC12CC3CC(CC(C3)C1)C2`, the result in the assay with Schistosoma japonicum [1] was inactive.

`O=C(Nc1ccccc1S(=O)(=O)N1CCOCC1)Nc1ccccc1S(=O)(=O)N1CCOCC1` registered an IC50 in the assay with Schistosoma japonicum [3] of 22.6 µM.

Take `COc1ccccc1NC(=O)Nc1ccc(Cl)c(Cl)c1`: in the assay with Schistosoma japonicum [1], the result was inactive.

With `O=C(Nc1ccc(Cl)c(Cl)c1)Nc1ccc(Cl)c(C(F)(F)F)c1`, the concentration for half-maximal inhibition (IC50) with Schistosoma japonicum [4] stood at 1.5 µM; in the assay with Schistosoma japonicum [3], 2.5 µM. Also, the results for the Activity in the assay on Schistosoma japonicum [5] and in the assay on Schistosoma japonicum [6] were 11.6% and 26.6%, respectively.

As to `Nc1ccc(NC(=O)Nc2ccc(Cl)c(Cl)c2)cc1`, the outcome in the assay with Schistosoma japonicum [1] was inactive.

Consider `O=C(Nc1ccc(Cl)c(Cl)c1)NN1CCN(c2ccccc2)CC1`, for which the result in the assay on Schistosoma japonicum [1] was inactive.

With `O=C1C(=O)N(c2ccc(Cl)c(C(F)(F)F)c2)C(=O)N1c1ccc(Cl)c(Cl)c1`, in the assay on Schistosoma japonicum [1], the result was inactive.

Turning to `C[C@H]1[C@H](OC(=O)CCC(=O)O)O[C@@H]2O[C@@]3(C)CC[C@H]4[C@H](C)CC[C@@H]1[C@@]24OO3` [ARTESUNATE], in the assay on Schistosoma japonicum [7], the Activity is listed as 72.4%.

As to `Clc1ccc(Nc2nc(Nc3ccc(Cl)c(Cl)c3)nc(N3CCOCC3)n2)cc1Cl`, the result in the assay on Schistosoma japonicum [1] was Active. It took 19 µM to reach half-maximal inhibition in the assay with Schistosoma japonicum [3] (IC50).

`O=C(Nc1ccc(Cl)c(Cl)c1)Nc1cccc2ccccc12` came in with a half-maximal inhibitory concentration (IC50) in the assay on Schistosoma japonicum [3] of 12.8 µM.

As for `O=C(Nc1ccc(Cl)c(C(F)(F)F)c1)Nc1ccc(Cl)c(C(F)(F)F)c1`, the concentration for half-maximal inhibition (IC50) in the assay with Schistosoma japonicum [4] worked out at 2.2 µM; with Schistosoma japonicum [3], 2.8 µM. The Activity is reported as 33.4% in the assay with Schistosoma japonicum [5] and 32.6% in the assay on Schistosoma japonicum [6].

As for `N#Cc1cc(NC(=O)Nc2ccc(Cl)c(Cl)c2)ccc1F`, the IC50 in the assay with Schistosoma japonicum [4] was found to be 2.2 µM; in the assay with Schistosoma japonicum [3], 4.3 µM. In addition, the Activity in the assay on Schistosoma japonicum [7] is given as 14.6%; with Schistosoma japonicum [2], 11.4%.

In the case of `COc1ccc(NC(=O)Nc2ccc(Cl)c(Cl)c2)cc1`, the result with Schistosoma japonicum [1] was inactive.

For `Clc1nc(Nc2ccc(Cl)c(Cl)c2)nc(Nc2ccc(Cl)c(Cl)c2)n1`, the result in the assay on Schistosoma japonicum [1] was inactive.

As to `O=C1N(c2ccc(Cl)c(Cl)c2)C(O)C(O)N1c1ccc(Cl)c(C(F)(F)F)c1` (stereo not drawn), in the assay with Schistosoma japonicum [1], the result was inactive.

With `O=C(Nc1ccc(N2CCOCC2)c(C(F)(F)F)c1)Nc1ccc(N2CCOCC2)c(C(F)(F)F)c1`, the IC50 in the assay on Schistosoma japonicum [3] amounted to 22.6 µM.

Consider `O=C(Nc1ccccn1)Nc1ccccn1`, for which, in the assay with Schistosoma japonicum [1], the result was inactive.

As for `O=C(Nc1ccc(Cl)c(Cl)c1)NC1CCCCC1`, the outcome in the assay on Schistosoma japonicum [1] was inactive.

Consider `CCCCNC(=O)Nc1ccc(Cl)c(Cl)c1`, for which the result in the assay on Schistosoma japonicum [1] was inactive.

Regarding `O=C(Nc1cccnc1)Nc1cccnc1`, in the assay with Schistosoma japonicum [1], the outcome was inactive.

With `O=C(Nc1ccc(Cl)c(Cl)c1)Nc1cnc(Cl)c(Cl)c1`, half-maximal inhibition in the assay with Schistosoma japonicum [3] (IC50) was put at 11.3 µM.

Take `O=C(Nc1ccc(F)c(F)c1)Nc1ccc(F)c(F)c1`: the figures for the IC50 with Schistosoma japonicum [4] and in the assay on Schistosoma japonicum [3] were 5.1 µM and 7 µM, respectively. In addition, the Activity in the assay with Schistosoma japonicum [7] is listed as 6.4%; with Schistosoma japonicum [2], 2.3%.

In the case of `O=C(Nc1cccnc1)Nc1ccc(Cl)c(Cl)c1`, the result in the assay with Schistosoma japonicum [1] was inactive.

`O=C(Nc1ccc(Cl)c(Cl)c1)Nc1ccccc1F`: in the assay with Schistosoma japonicum [1], the result was inactive.

Take `S=C(Nc1ccc(Cl)c(Cl)c1)Nc1ccc(Cl)c(Cl)c1`: the outcome in the assay on Schistosoma japonicum [1] was inactive.

In the assay on Schistosoma japonicum [3], `Cc1ccc(NC(=O)Nc2ccc(Cl)c(Cl)c2)cc1Cl` yielded an IC50 of 12.7 µM.

In the case of `O=S(=O)(Nc1ccc(Cl)c(Cl)c1)Nc1ccc(Cl)c(Cl)c1`, the result in the assay with Schistosoma japonicum [1] was Active. In the assay on Schistosoma japonicum [3], the IC50 came out at 22.6 µM.

Turning to `O=C(Nc1ccc(Cl)c(Cl)c1)Nc1ccc(Cl)c(Cl)c1`, the 50% inhibitory concentration (IC50) in the assay on Schistosoma japonicum [4] worked out at 2.2 µM; in the assay on Schistosoma japonicum [3] it was 4.4 µM. The Activity with Schistosoma japonicum [7] amounted to 32.2%; with Schistosoma mansoni, 52.5%; in the assay with Schistosoma japonicum [2], 9.3%.

Consider `O=C(Nc1cccc(Cl)c1)Nc1ccc(Cl)c(Cl)c1`, for which, in the assay with Schistosoma japonicum [3], the IC50 came out at 10.1 µM.

With `Cc1ccc(NC(=O)Nc2ccc(Cl)c(Cl)c2)cc1`, the result with Schistosoma japonicum [1] was inactive.

In the case of `O=C(Nc1ccc(Cl)c(Cl)c1)Nc1cccc2cnccc12`, the IC50 in the assay on Schistosoma japonicum [3] turned out to be 22.6 µM.

Take `O=C(Nc1ccc(Cl)c(Cl)c1)Nc1ccc(N2CCOCC2)c(C(F)(F)F)c1`: the figures for the half-maximal inhibitory concentration (IC50) in the assay on Schistosoma japonicum [4] and in the assay on Schistosoma japonicum [3] were 8.4 µM and 9.6 µM, respectively. In addition, the results for the Activity in the assay with Schistosoma japonicum [7] and in the assay with Schistosoma japonicum [2] were 18.8% and 3.4%, respectively.

With `O=C(Nc1ccc(F)c(F)c1)Nc1ccc(Cl)c(Cl)c1`, the figures for the IC50 in the assay on Schistosoma japonicum [4] and in the assay on Schistosoma japonicum [3] were 2.2 µM and 4.7 µM, respectively. Also, the Activity with Schistosoma japonicum [7] was 27.8%; in the assay with Schistosoma japonicum [2], 0%.

As for `Clc1ccc(Nc2cc(Nc3ccc(Cl)c(Cl)c3)ncn2)cc1Cl`, the outcome in the assay with Schistosoma japonicum [1] was inactive.

`O=C1N(c2ccc(Cl)c(Cl)c2)CCN1c1ccc(Cl)c(C(F)(F)F)c1`: the outcome in the assay on Schistosoma japonicum [1] was inactive.
